{
  "source": "ChEMBL document CHEMBL1141349",
  "about": "“Cytochrome P3A4 inhibitors and other constituents of Fibraurea tinctoria” (J Nat Prod, 2007)",
  "data": [
    {"molecular_target": "Cytochrome P450 3A4 (Homo sapiens, UniProt P08684)", "sequence (P08684 whole entry)": "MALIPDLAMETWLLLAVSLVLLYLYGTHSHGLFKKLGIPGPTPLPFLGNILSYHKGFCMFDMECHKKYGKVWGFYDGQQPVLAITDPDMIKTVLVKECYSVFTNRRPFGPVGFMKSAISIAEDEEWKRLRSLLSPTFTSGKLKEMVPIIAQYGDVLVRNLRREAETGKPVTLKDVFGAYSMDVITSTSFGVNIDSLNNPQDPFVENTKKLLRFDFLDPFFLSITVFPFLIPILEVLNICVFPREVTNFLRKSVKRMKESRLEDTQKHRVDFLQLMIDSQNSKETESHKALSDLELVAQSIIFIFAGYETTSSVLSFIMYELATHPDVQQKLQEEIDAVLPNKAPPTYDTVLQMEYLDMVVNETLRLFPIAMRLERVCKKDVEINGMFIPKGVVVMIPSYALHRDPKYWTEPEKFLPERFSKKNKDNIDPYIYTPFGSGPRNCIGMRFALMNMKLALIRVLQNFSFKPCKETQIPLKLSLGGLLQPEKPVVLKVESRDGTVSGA", "test": "Inhibition of human CYP3A4 expressed in Escherichia coli assessed as inhibition of nifedipine oxidation", "assay_type": "ADME", "method_in_brief": "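Bicistronic human CYP3A4 expressed in E. coli DH5; bacterial membrane fractions (sonication, differential centrifugation) stored at -75 °C, P450 content by CO-difference spectroscopy. Nifedipine substrate with 100 pmol P450 per incubation, 37 °C shaking waterbath; pyridine metabolite quantified by HPLC.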", "units": {"IC50": "µM"}, "values": [
      {"smiles": "C[C@@]12C[C@H](c3ccoc3)OC(=O)[C@@H]1[C@@H](O)C[C@]1(C)[C@H]2[C@@H]2OC(=O)[C@@]1(O)[C@H]1O[C@@H]21", "note": "[FIBRAURETIN A]", "IC50": "> 100"},
      {"smiles": "COc1cc2c(cc1OC)-c1cc3ccc(OC)c(OC)c3c[n+]1CC2", "note": "[PALMATINE CHLORIDE]", "IC50": 0.9},
      {"smiles": "C[C@@]12C[C@H](c3ccoc3)OC(=O)C1=CC[C@]1(C)[C@H]2[C@H]2C=C[C@]1(O[C@@H]1O[C@H](CO)[C@@H](O)[C@H](O)[C@H]1O)C(=O)O2", "note": "[FIBLEUCINOSIDE]", "IC50": "> 100"},
      {"smiles": "C[C@@]12C[C@H](c3ccoc3)OC(=O)[C@@H]1CC[C@@]1(CO[C@@H]3O[C@H](CO)[C@@H](O)[C@H](O)[C@H]3O)C(=O)C=CC[C@H]12", "IC50": "> 100"},
      {"smiles": "C[C@H](C[C@@H](O)[C@](C)(O)[C@H]1CC[C@@]2(O)C3=CC(=O)[C@@H]4C[C@@H](O[C@@H]5O[C@H](CO)[C@@H](O)[C@H](O)[C@H]5O)[C@@H](O)C[C@]4(C)[C@H]3CC[C@]12C)C(C)(C)O", "note": "[FIBRAURECDYSIDE A]", "IC50": "> 100"},
      {"smiles": "C[C@@]12[C@H]3CC=C[C@]1(O[C@@H]1O[C@H](CO)[C@@H](O)[C@H](O)[C@H]1O)C(=O)O[C@@H]2C[C@]1(O)C(=O)O[C@H](c2ccoc2)C[C@@]31C", "note": "[FIBRAURETINOSIDE A]", "IC50": "> 100"},
      {"smiles": "C[C@@]12[C@H]3CC=C[C@@]1(O[C@@H]1O[C@H](CO)[C@@H](O)[C@H](O)[C@H]1O)C(=O)O[C@@H]2C[C@]1(O)C(=O)O[C@H](c2ccoc2)C[C@@]31C", "note": "[EPI-FIBRAURETINOSIDE A]", "IC50": "> 100"},
      {"smiles": "C[C@@]12C[C@H](c3ccoc3)OC(=O)C1=CC[C@]1(C)[C@H]2[C@@H]2OC(=O)[C@@]1(O[C@@H]1O[C@H](CO)[C@@H](O)[C@H](O)[C@H]1O)[C@H]1O[C@@H]21", "note": "[FIBRAURINOSIDE]", "IC50": "> 100"},
      {"smiles": "C[C@H](C[C@@H](O)[C@](C)(O)[C@H]1CC[C@@]2(O)C3=CC(=O)[C@@H]4C[C@@H](O)[C@@H](O)C[C@]4(C)[C@H]3CC[C@]12C)C(C)(C)O", "note": "[MAKISTERONE A]", "IC50": "> 100"},
      {"smiles": "COc1cc2c(cc1O)-c1cc3ccc(OC)c(OC)c3c[n+]1CC2", "note": "[COLUMBAMINE]", "IC50": 30.6},
      {"smiles": "COc1cc2c(cc1O)-c1cc3ccc(O)c(OC)c3c[n+]1CC2", "note": "[STEPHARANINE]", "IC50": "> 2.5"}
    ]}
  ]
}
